Measured values from different studies.
Each line is one published result; the experiments were not run side by side.
Observed: cell growth or viability

SMILES | cell line | method | tested at | time | measurement | result
CN(C)CCNC(=O)c1ccc(-c2nc3ccc4[nH]ncc4c3c3c2CCCCC3)cc1 | HCC827 | – | – | 72 h | GI50 | 3040 nM
C[C@H](Nc1ccc2c(c1)OCCn1cc(N3C(=O)OC[C@H]3C(F)F)nc1-2)C(N)=O | BFTC-909 | ATP luminescence | – | 5 days | EC50 | 342 nM
CCCCC(=O)Nc1ccc(-c2ccc3ncn(CCF)c(=O)c3c2)cn1 | HCC827 | CCK-8 | – | 72 h | IC50 | 360 nM
CN(C)CCNC(=O)c1ccc(-c2nc3ccc4[nH]ncc4c3c3c2CCCCC3)c(F)c1 | HCC827 | – | – | 72 h | GI50 | 985 nM
Cc1nc(NC(=O)N2CCC[C@H]2C(N)=O)sc1-c1ccnc(C(C)(C)C(F)(F)F)c1 | BFTC-909 | ATP luminescence | – | 5 days | EC50 | 5560 nM
CCCCC(=O)Nc1ccc(-c2ccc3ncn(CCCF)c(=O)c3c2)cn1 | HCC827 | CCK-8 | – | 72 h | IC50 | 92 nM
CN(C)CCNC(=O)c1ccc(-c2nc3ccc4[nH]ncc4c3c3c2CCCC3)cc1 | HCC827 | – | – | 72 h | GI50 | 1040 nM
O=C(Nc1ccc(-c2ccc3ncn(Cc4ccccc4)c(=O)c3c2)cn1)c1ccc(F)cc1 | HCC827 | CCK-8 | – | 72 h | IC50 | > 10000 nM
Cc1nc(Nc2ncc(C(=O)Nc3c(C)cccc3Cl)s2)cc(N2CC[C@H](O)C2)n1 | KU812 | ATP luminescence | 10 µM | 72 h | inhibition | 97%
